Reference: ChEMBL document CHEMBL4041513, “In silico identification, design and synthesis of novel piperazine-based antiviral agents targeting the hepatitis C virus helicase” (Eur J Med Chem, 2017)

Assays:
[1] = tested on: Hepatitis C virus; test: Antiviral activity against HCV genotype 1b infected in human HuH5.2 cells with persistent I389luc-ubi-neo/NS3-3'/5.1 replicon after 72 hrs by luciferase reporter gene assay; format: functional, cell-based, Hepacivirus hominis; settings: Huh-5-2, 72 h
Summary of the method: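 Huh 5-2 cells carrying the genotype 1b I389luc-ubi-neo/NS3-3'/5.1 replicon were seeded at 6 500 cells/well in Geneticin-free DMEM/10% FCS and left overnight. Compounds from DMSO stocks were added in a four-step 1-to-5 series for the first screen or an eight-step 1-to-2 series for dose-response curves, then 72 h at 37 °C. Luciferase luminescence after lysis, as % of untreated controls, gave EC50; mean of ≥2 experiments.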

[2] = Cytotoxicity against human HuH5.2 cells assessed as reduction in cell viability after 72 hrs by MTS assay; format: cell-based, Huh-5-2
Summary of the method: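 Huh 5-2 cells carrying the genotype 1b I389luc-ubi-neo/NS3-3'/5.1 replicon were seeded at 6 500 cells/well in medium without Geneticin one day ahead. Compounds (DMSO stock) were added as 1:5 four-step or 1:2 eight-step dilutions for 72 h at 37 °C.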

[3] = Inhibition of HCV NS3 helicase DNA unwinding activity using fluorescent DNA substrate by molecular beacon assay; set-up: species or system Hepacivirus hominis
Summary of the method: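 Molecular beacon unwinding reaction: 25 mM MOPS pH 6.5, 1.25 mM MgCl2, 5% DMSO, 5 µg/ml BSA, 0.01% Tween20, 0.05 mM DTT, 5 nM fluorescent DNA substrate, 12.5 nM NS3h, 1 mM ATP. Duplicate two-fold dilutions spanned 1 mM to 0.78 µM. Data normalised to no-inhibitor and no-enzyme controls; IC50 from variable-slope Hill fit.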

[4] = Selectivity index, ratio of CC50 for human HuH5.2 cells to EC50 for HCV genotype 1b infected in human HuH5.2 cells with persistent I389luc-ubi-neo/NS3-3'/5.1 replicon

Row | SMILES | EC50 [1] | EC90 [1] | CC50 at 72 h [2] | IC50 [3] | Ratio CC50/EC50 [4]
1 | O=S(=O)(NCCCN1CCN(CCCNS(=O)(=O)c2cccc3ccccc23)CC1)c1cccc2ccccc12 | > 172 µM | > 172 µM | > 172 µM | > 1000 µM | –
2 | Cc1ccc(S(=O)(=O)NCCCN2CCN(C(=O)CCNS(=O)(=O)c3ccc(C)cc3)CC2)cc1 | 64.3 µM | 173 µM | > 191 µM | – | >3
3 | COc1ccc(S(=O)(=O)NCCC(=O)N2CCN(C(=O)CCNS(=O)(=O)c3ccc(OC)c(OC)c3)CC2)cc1OC | > 159 µM | > 159 µM | > 159 µM | – | –
4 | COc1ccc(OC)c(S(=O)(=O)NCCCN2CCN(CCCNS(=O)(=O)c3cc(OC)ccc3OC)CC2)c1 | > 83.2 µM | > 83.2 µM | > 83.2 µM | – | –
5 | O=C(CCNS(=O)(=O)c1ccc2ccccc2c1)N1CCN(C(=O)CCNS(=O)(=O)c2ccc3ccccc3c2)CC1 | 12 µM | – | 40.8 µM | – | 3.4
6 | COc1ccc(S(=O)(=O)NCCC(=O)N2CCN(C(=O)CCNS(=O)(=O)c3ccc(OC)cc3)CC2)cc1 | – | – | > 87.9 µM | – | –
7 | COc1ccc(OC)c(S(=O)(=O)NCCN2CCN(CCNS(=O)(=O)c3cc(OC)ccc3OC)CC2)c1 | > 87.3 µM | – | > 87.3 µM | – | –
8 | O=S(=O)(NCCCN1CCN(CCCNS(=O)(=O)c2cccs2)CC1)c1cccs1 | 62 µM | 156 µM | > 203 µM | – | >3.3
9 | Cc1ccc2nc(N3C(=O)C(O)=C(C(=O)c4cc5ccccc5o4)C3c3cccc(O)c3)sc2c1 (stereo not given) | 35.8 µM | – | > 104 µM | – | >2.8
10 | O=S(=O)(NCCCN1CCN(CCNS(=O)(=O)c2ccc(Cl)cc2)CC1)c1ccc(Cl)cc1 | 6.59 µM | – | 32.3 µM | – | 4.9
11 | CC(=O)c1ccc(NC(=O)CSc2nnc(NC(=O)CCc3ccccc3)s2)cc1 | > 113 µM | > 113 µM | > 113 µM | – | –
12 | O=S(=O)(NCCN1CCN(CCNS(=O)(=O)c2ccc(Cl)cc2)CC1)c1ccc(Cl)cc1 | > 95.9 µM | – | > 95.9 µM | 250 µM | –
13 | O=C(O)C1=CC(=C(c2ccc(O)c(C(=O)O)c2)c2ccc(O)c(C(=O)O)c2)C=CC1=O [AURINTRICARBOXYLIC ACID] | – | – | – | 0.3 µM | –
14 | COc1ccc(S(=O)(=O)NCCN2CCN(CCNS(=O)(=O)c3ccc(OC)cc3)CC2)cc1 | > 97.5 µM | > 97.5 µM | > 97.5 µM | – | –
15 | O=S(=O)(NCCCN1CCN(CCNS(=O)(=O)c2ccccc2)CC1)c1ccccc1 | 69.2 µM | 212 µM | > 214 µM | – | >3.1
16 | O=[N+]([O-])c1ccc(S(=O)(=O)NCCN2CCN(CCNS(=O)(=O)c3ccc([N+](=O)[O-])cc3)CC2)cc1 | 17.4 µM | – | > 184 µM | – | >10.6
17 | COc1ccc(C(=O)C2=C(O)C(=O)N(c3cnoc3C)C2c2ccc(C(C)(C)C)cc2)cc1OC (stereo not given) | 57.2 µM | – | > 105 µM | – | >1.8
18 | O=C(NCCCN1CCN(CCCNC(=O)c2ccc(Cl)cc2)CC1)c1ccc(Cl)cc1 | > 209 µM | > 209 µM | > 209 µM | – | –
19 | O=S(=O)(NCCCN1CCN(CCCNS(=O)(=O)c2ccc(-c3ccccc3)cc2)CC1)c1ccc(Cl)cc1 | 2.12 µM | – | 4.43 µM | – | 2.1
20 | CCC[C@H](NC(=O)[C@@H]1[C@H]2CCC[C@H]2CN1C(=O)[C@@H](NC(=O)[C@@H](NC(=O)c1cnccn1)C1CCCCC1)C(C)(C)C)C(=O)C(=O)NC1CC1 | – | – | – | – | 58.8
21 | O=[N+]([O-])c1ccc(S(=O)(=O)NCCCN2CCN(CCCNS(=O)(=O)c3ccc([N+](=O)[O-])cc3)CC2)cc1 | 18.1 µM | 61.1 µM | 77.4 µM | – | 4.4
22 | Cc1ccc(S(=O)(=O)NCCCN2CCN(CCCNS(=O)(=O)c3ccc(-c4ccccc4)cc3)CC2)cc1 | 1.98 µM | – | 6.55 µM | – | 3.3
23 | O=S(=O)(NCCCN1CCN(CCCNS(=O)(=O)c2ccccc2)CC1)c1ccccc1 | 58.3 µM | – | > 104 µM | – | >1.8
24 | Cc1ccc2nc(-c3ccc4nc(-c5ccc(N)cc5)sc4c3)sc2c1S(=O)(=O)O | – | – | – | 10 µM | –
25 | Cc1ccc(S(=O)(=O)NCCCN2CCN(CCCNS(=O)(=O)c3ccccc3)CC2)cc1 | 26.3 µM | – | 138 µM | – | 5.3
26 | O=S(=O)(NCCCN1CCN(CCCNS(=O)(=O)c2ccc(C(F)(F)F)cc2)CC1)c1ccc(Cl)cc1 | 10.1 µM | 33.5 µM | 63.7 µM | – | 6.3
27 | Cc1ccc(S(=O)(=O)NCCCN2CCN(CCCNS(=O)(=O)c3ccc(Cl)cc3)CC2)cc1 | 9.93 µM | 36 µM | 48.8 µM | – | 4.9

Row | SMILES | EC50 [1] | EC90 [1] | CC50 at 72 h [2] | IC50 [3] | Ratio CC50/EC50 [4]
28 | O=c1nc2n(-c3cccc(Br)c3)c3ccccc3cc-2c(=O)[nH]1 | 81.7 µM | – | > 136 µM | – | >1.6
29 | Cc1ccc(C(=O)C2=C(O)C(=O)N(Cc3ccco3)C2c2cccc(Cl)c2)o1 (stereo not given) | 30.6 µM | – | > 126 µM | – | >4.1
30 | O=S(=O)(NCCCN1CCN(CCCNS(=O)(=O)c2cccnc2)CC1)c1cccnc1 | > 207 µM | > 207 µM | > 207 µM | – | –
31 | COc1ccc(S(=O)(=O)NCCCN2CCN(CCCNS(=O)(=O)c3ccc(OC)cc3)CC2)cc1 | > 92.5 µM | > 92.5 µM | > 92.5 µM | – | –
32 | CC(C)(C)c1ccc(S(=O)(=O)NCCCN2CCN(CCCNS(=O)(=O)c3ccccc3)CC2)cc1 | 3.74 µM | – | 20.5 µM | – | 5.5
33 | CC(C)(C)c1ccc(C(=O)Oc2ccc3c(-c4ccccc4C(=O)O)c4ccc(=O)cc-4oc3c2)cc1 | > 102 µM | > 102 µM | > 102 µM | – | –
34 | O=S(=O)(NCCNc1ccc(NCCNS(=O)(=O)c2ccc(Cl)cc2)cc1)c1ccc(Cl)cc1 | 12.1 µM | – | 22 µM | – | 1.8
35 | O=S(=O)(NCCCN1CCN(CCCNS(=O)(=O)c2ccc(Cl)cc2)CC1)c1ccccc1 | 19.9 µM | > 64 µM | 81.5 µM | – | 4.1
36 | O=S(=O)(NCCCN1CCN(CCCNS(=O)(=O)c2cccc(Cl)c2)CC1)c1cccc(Cl)c1 | 76.9 µM | 173 µM | > 182 µM | – | >2.4
37 | O=C1N/C(=N/N=C/c2ccccc2O)SC1Cc1ccc(Br)cc1 (stereo not given) | 10.4 µM | – | 15.7 µM | – | 1.5
38 | Cc1ccc(S(=O)(=O)NCCN2CCN(CCNS(=O)(=O)c3ccc(C)cc3)CC2)cc1 | > 104 µM | > 104 µM | > 104 µM | – | –
39 | CC(C)Oc1ccc(/C=N/N=C2/NC(=O)C(CC(=O)O)S2)cc1 (stereo not given) | 127 µM | – | > 149 µM | – | >1.1
40 | COc1ccc(OC)c(S(=O)(=O)NCCC(=O)N2CCN(C(=O)CCNS(=O)(=O)c3cc(OC)ccc3OC)CC2)c1 | > 79.5 µM | – | > 79.5 µM | – | –
41 | Cc1ccc(S(=O)(=O)NCCCN2CCN(CCCNS(=O)(=O)c3ccc(C(C)(C)C)cc3)CC2)cc1 | 3.5 µM | 9.44 µM | 14.6 µM | – | 4.2
42 | COc1ccc(-c2ccc(/C=N/NC(=O)COc3cc(C)ccc3C)o2)cc1Cl | 26.4 µM | > 121 µM | > 121 µM | – | >4.5
43 | Cc1ccc2nc(N3C(=O)C(O)=C(C(=O)c4cc5ccccc5o4)C3c3cccc(Oc4ccccc4)c3)sc2c1 (stereo not given) | 41.8 µM | > 89.5 µM | > 89.5 µM | – | >2.1
44 | O=C1NC(=O)/C(=C\c2ccc(-c3ccc(Cl)cc3Cl)o2)S1 | 13.2 µM | – | 33.4 µM | – | 2.5
45 | COc1ccc(S(=O)(=O)NCCCN2CCN(CCCNS(=O)(=O)c3ccc(OC)c(OC)c3)CC2)cc1OC | 82 µM | > 166 µM | > 166 µM | – | >2
46 | O=S(=O)(NCCCN1CCN(CCCNS(=O)(=O)c2ccccc2Cl)CC1)c1ccccc1Cl | – | – | > 182 µM | – | –
47 | O=S(=O)(NCCCN1CCCCC1)c1ccc(Cl)cc1 | 61.9 µM | – | 145 µM | – | 2.3
48 | CC(CC(=O)O)CC(=O)Nc1cccnc1 (stereo not given) | > 225 µM | > 225 µM | > 225 µM | – | –
49 | O=S(=O)(NCCCN1CCN(CCCNS(=O)(=O)c2ccc(C(F)(F)F)cc2)CC1)c1ccccc1 | 12.1 µM | – | 70.8 µM | – | 5.8
50 | COc1ccc(S(=O)(=O)NCCN2CCN(CCNS(=O)(=O)c3ccc(OC)c(OC)c3)CC2)cc1OC | 85.8 µM | > 87.3 µM | > 87.3 µM | – | >1
51 | O=S(=O)(NCCN1CCN(CCNS(=O)(=O)c2ccccc2)CC1)c1ccccc1 | > 110 µM | – | > 110 µM | – | –
52 | Cc1ccc(S(=O)(=O)NCCCN2CCN(CCCNS(=O)(=O)c3ccc(C)cc3)CC2)cc1 | 19.2 µM | – | > 197 µM | – | >10.3
53 | O=C(CCNS(=O)(=O)c1ccccc1)N1CCN(CCCNS(=O)(=O)c2ccccc2)CC1 | > 202 µM | > 202 µM | > 202 µM | – | –
